According to ChEMBL document CHEMBL3769349, “Antiretroviral (HIV-1) activity of azulene derivatives” (Bioorg Med Chem, 2016):
Activity calls are given as the source filed them.

Tests used:
[1] = Cytotoxicity against human U2OS cells assessed as cell viability at highest non-toxic concentration
[2] = test system: Human immunodeficiency virus 1; assay: Antiretroviral activity against HIV-1 based virus like particles infected in U2OS cells assessed as Gluc activity at highest non-toxic concentration; format: functional
[3] = Cytotoxicity against human U2OS cells; format: cell-based
In short: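 Cytotoxicity measured by real-time impedance monitoring (xCELLigence RTCA DP) in U2OS cells kept in IMDM with 10% FBS and Pen/Strep. Compounds tested at several concentrations. Viability compared with 0.5% DMSO vehicle-treated cells. Highest non-toxic concentration defined as the level lowering viability by less than 20%.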

[4] = test system: Human immunodeficiency virus 1; assay: Antiretroviral activity against HIV-1 based virus like particles infected in U2OS cells; format: functional, organism-based; details: Human immunodeficiency virus 1, U2OS
[5] = Selectivity index, ratio of CC50 for human U2OS cells to IC50 for HIV-1 based virus like particles infected in U2OS cells; format: functional
[6] = Cytotoxicity against human TZM-bl cells; format: cell-based
[7] = Selectivity index, ratio of CC50 for human TZM-bl cells to IC50 for HIV-1 infected in TZM-bl cells; format: functional
[8] = test system: Human immunodeficiency virus 1; assay: Antiretroviral activity against HIV-1 infected in TZM-bl cells after 48 hrs by luciferase assay; details: Human immunodeficiency virus 1, TZM-bl
[9] = target: Human immunodeficiency virus type 1 reverse transcriptase (Human immunodeficiency virus 1) (UniProt Q72547); assay: Inhibition of recombinant HIV-1 reverse transcriptase at 500 uM using 234 nt long RNA template after 10 mins by liquid scintillation analysis
In short: (§1)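 Cell-free DNA polymerase assay with recombinant HIV-1 reverse transcriptase (1 unit). Nucleotides: dATP/dGTP/dTTP, cold dCTP and [³³P]dCTP. Enzyme and compound preincubated 10 min at room temperature. Synthesis started with annealed 234-nt RNA template/18-nt DNA primer. Filter-bound radioactivity counted by liquid scintillation. DMSO served as negative control.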

[10] = target: Human immunodeficiency virus type 1 reverse transcriptase (Human immunodeficiency virus 1, UniProt Q72547); assay: Inhibition of recombinant HIV-1 reverse transcriptase using 234 nt long RNA template after 10 mins by liquid scintillation analysis; in short: as §1

SMILES: CCOC(=O)c1ccc(-c2cc(C(=O)OCC)c3cccccc2-3)o1
- viability [1]: 83%
- Activity [2]: 70%

SMILES: Clc1c2cccccc-2c(Cl)c1-c1cncnc1
- viability [1]: 80%
- Activity [2]: 141%

SMILES: N#Cc1cccc(-c2ccc3cccccc2-3)c1
- viability [1]: 80%
- Activity [2]: 63%

SMILES: Cc1ccc(C(C)C)cc2c(C)ccc1-2 [GUAIAZULEN]
- viability [1]: 106%
- Activity [2]: 48%

SMILES: c1ccc(-c2cc(-c3ccccc3)c3cccccc2-3)cc1
- viability [1]: 80%
- Activity [2]: 124%

SMILES: Oc1cc2cccccc-2c1
- viability [1]: 80%
- Activity [2]: 51%
- CC50 [3]: 26.8 µM
- IC50 [4]: 2.2 µM
- Ratio CC50/IC50 [5]: 12.2
- CC50 [6]: 60 µM
- Ratio CC50/IC50 [7]: 7
- IC50 [8]: 8.5 µM

SMILES: Brc1cc(Br)c2cccccc1-2
- viability [1]: 96%
- Activity [2]: 36%

SMILES: Clc1cc(N2CCOCC2)c2cccccc1-2
- viability [1]: 80%
- Activity [2]: 98%

SMILES: Cc1ccnc2c1NC(=O)c1cccnc1N2C1CC1 [NEVIRAPINE]
- Activity [2]: 0.01%

SMILES: CCOC(=O)c1ccc2cccccc1-2
- viability [1]: 85%
- Activity [2]: 52%
- IC50 [4]: > 75 µM

SMILES: Clc1cc(-c2ccncc2)c2cccccc1-2
- viability [1]: 80%
- Activity [2]: 36%

SMILES: Cc1cc(S(=O)(=O)[O-])c2c(C)ccc(C(C)C)cc1-2.[Na+] [SODIUM GUALENATE]
- viability [1]: 91%
- Activity [2]: 154%

SMILES: CCOC(=O)c1c(O)cc2cccccc1-2
- viability [1]: 89%
- Activity [2]: 6.4%
- CC50 [3]: 344 µM
- IC50 [4]: 10.1 µM
- Ratio CC50/IC50 [5]: 34.1
- CC50 [6]: 260 µM

SMILES: CCOC(=O)c1c2cccccc-2c(C(=O)OCC)c1O
- inhibition [9]: Active
- viability [1]: 80%
- Activity [2]: 3.5%
- CC50 [3]: 72.2 µM
- IC50 [4]: 4.4 µM
- Ratio CC50/IC50 [5]: 16.4
- CC50 [6]: 65 µM
- Ratio CC50/IC50 [7]: 3
- IC50 [10]: 104 µM
- IC50 [8]: 20 µM

SMILES: Clc1cc(-c2ccccc2)c2cccccc1-2
- viability [1]: 88%
- Activity [2]: 94%

SMILES: Clc1cc(Br)c2cccccc1-2
- viability [1]: 101%
- Activity [2]: 32%

SMILES: O=C(O)c1cccc(-c2cc(Cl)c3cccccc2-3)c1
- viability [1]: 92%
- Activity [2]: 103%

SMILES: CCOC(=O)c1ncc(-c2ccc3cccccc2-3)cc1F
- viability [1]: 86%
- Activity [2]: 80%
